Laboratory results taken from ChEMBL document CHEMBL1145964, “Antineoplastic agents. 487. Synthesis and biological evaluation of the antineoplastic agent 3,4-methylenedioxy-5,4'-dimethoxy-3'-amino-Z-stilbene and derived amino acid amides” (J Med Chem, 2003).
Converted amounts (≈) assume the structure as drawn. “And” between values parts separate entries of the source, which are not always exact repeats. Identical values can stand only once.

How the values were obtained:
[1] = Inhibitory activity against colon KM2OL2 cell line; type: functional; conditions: Homo sapiens
[2] = Inhibitory activity against CNS SF-295 cell line; type: functional; conditions: Homo sapiens
P388 = assay: Inhibitory activity against leukemia P388 cell line; type: functional; conditions: Mus musculus, read-out: ED50 (the source's name)
[3] = Inhibitory activity against lung NSC NCI-H460 cell line; type: functional; conditions: Homo sapiens
[4] = Inhibitory activity against pancreatic BXPC-3 cell line; type: functional; conditions: Homo sapiens
[5] = Inhibitory activity against prostate DU145 cell line; type: functional; conditions: Homo sapiens, DU-145
[6] = target: Tubulin alpha chain (Sus scrofa) (UniProt P02550); assay: Percent inhibitory activity (100 uM) against colchicine binding to tubulin […]; conditions: Homo sapiens
Method in brief: (§1)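 Cell-free colchicine-binding test: reaction mixtures held 1.0 µM tubulin, 5.0 µM [³H]colchicine and inhibitor at the stated level; percent inhibition of radiolabel binding recorded.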

MCF7 [7] = assay: Inhibitory activity against breast MCF-7 cell line; type: functional; conditions: Homo sapiens
MCF7 [8] = assay: Mitotic index in MCF-7 breast cancer cells was determined; type: functional, Homo sapiens
Tubulin [9] = assay: Inhibitory activity against tubulin (1.0 mg/mL) assembly was determined; conditions: Homo sapiens
Mus musculus = species: Mus musculus; assay: Inhibitory activity against murine colon 26 adenocarcinoma cell; type: functional
MCF7 [10] = assay: Inhibitory activity against breast cancer cell line MCF-7; type: functional; conditions: Homo sapiens
[11] = Inhibitory activity against pancreatic cell line BXPC-3; type: functional; conditions: Homo sapiens
[12] = Inhibitory activity against prostate DU145; type: functional; conditions: Homo sapiens, DU-145, Prostate gland
Tubulin [13] = assay: Inhibitory activity against tubulin (1.0 mg/mL) assembly was determined; conditions: Homo sapiens; remark: listed apart in the source
[14] = target: Tubulin alpha chain (Sus scrofa) (UniProt P02550); assay: Percent inhibitory activity (2 uM) against colchicine binding to tubulin […]; conditions: Homo sapiens
Method in brief: (§2)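 Binding of [³H]colchicine to purified tubulin, not a cell assay: reaction mixtures held 1.0 µM tubulin, 5.0 µM [³H]colchicine and test compound at 2 or 5 µM as indicated. Read-out is percent inhibition of colchicine binding.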

[15] = target: Tubulin alpha chain (Sus scrofa) (UniProt P02550); assay: Percent inhibitory activity (5 uM) against colchicine binding to tubulin […]; conditions: Homo sapiens; method in brief: as §2
[16] = target: Tubulin alpha chain (Sus scrofa) (UniProt P02550); assay: Percent inhibitory activity (20 uM) against colchicine binding to tubulin […]; conditions: Homo sapiens; method in brief: as §1
[17] = target: Tubulin alpha chain (Sus scrofa) (UniProt P02550); assay: Percent inhibitory activity (5 uM) against colchicine binding to […]; conditions: Homo sapiens

Chain of Tubulin alpha chain (Sus scrofa) (P02550 whole entry, looked up): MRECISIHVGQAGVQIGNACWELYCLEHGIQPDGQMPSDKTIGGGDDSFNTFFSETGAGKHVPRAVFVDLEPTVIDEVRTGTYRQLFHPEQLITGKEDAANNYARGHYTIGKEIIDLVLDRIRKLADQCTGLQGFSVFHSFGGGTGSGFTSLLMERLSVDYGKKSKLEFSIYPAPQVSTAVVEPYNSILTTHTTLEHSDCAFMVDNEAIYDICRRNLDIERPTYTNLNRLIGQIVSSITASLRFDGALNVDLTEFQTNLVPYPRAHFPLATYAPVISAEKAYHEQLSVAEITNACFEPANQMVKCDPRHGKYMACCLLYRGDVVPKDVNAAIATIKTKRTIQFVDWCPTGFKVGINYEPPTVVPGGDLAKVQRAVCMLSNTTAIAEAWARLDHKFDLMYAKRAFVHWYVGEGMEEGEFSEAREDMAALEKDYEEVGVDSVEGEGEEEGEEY

Row | SMILES | EC50 (P388) [µg/mL] | inhibition [6] [%] | GI50 (MCF7 [7]) [µg/mL] | IC50 (Tubulin [9]) [µM] | GI50 (MCF7 [10]) [µg/mL] | IC50 (Tubulin [13]) [nM] | inhibition [16] [%] | GI50 [1] [µg/mL] | GI50 [2] [µg/mL] | GI50 [3] [µg/mL] | GI50 [4] [µg/mL] | GI50 [5] [µg/mL] | Mitotic index (MCF7 [8]) | IC50 (Mus musculus) [nM] | GI50 [11] [µg/mL] | GI50 [12] [µg/mL] | inhibition [14] | inhibition [15] [%] | inhibition [17] [%]
1 | COc1ccc(/C=C\c2cc(OC)c3c(c2)OCO3)cc1NC(=O)C(N)CS (stereo not given) | 0.332 (≈ 0.825 µM) | 15 | 0.05 (≈ 0.124 µM) | > 40 |  |  |  | 0.055 (≈ 0.137 µM) | 0.037 (≈ 0.0919 µM) | 0.032 (≈ 0.0795 µM) | 0.2 (≈ 0.497 µM) | 0.0046 (≈ 0.0114 µM) | 42 |  |  |  |  |  | 
2 | COc1ccc(/C=C\c2cc(OC)c3c(c2)OCO3)cc1NC(=O)C(N)Cc1ccc(O)cc1 (stereo not given) | 0.0475 (≈ 0.103 µM) | 19 | 0.035 (≈ 0.0757 µM) | > 40 |  |  |  | 0.022 (≈ 0.0476 µM) | 0.0097 (≈ 0.021 µM) | 0.012 (≈ 0.0259 µM) | 0.0067 (≈ 0.0145 µM) | 0.018 (≈ 0.0389 µM) | 44 |  |  |  |  |  | 
3 | COc1ccc(/C=C\c2cc(OC)c(OC)c(OC)c2)cc1O [COMBRETASTATIN A4] |  |  |  | 2.1 |  |  |  |  |  |  |  |  | 57 | 18 |  |  |  |  | 
4 | COc1ccc(/C=C\c2cc(OC)c(OC)c(OC)c2)cc1N |  |  |  |  |  |  |  |  |  |  |  |  |  | 5.1 |  |  |  |  | 
5 | COc1ccc(/C=C/c2cc(OC)c3c(c2)OCO3)cc1P(=O)([O-])O.[Na+] | 0.025 |  | 0.045 |  |  |  |  | 3.8 | 0.042 | 0.41 | 2.1 | 0.053 |  |  |  |  |  |  | 
6 | COc1ccc(/C=C\c2cc(OC)c3c(c2)OCO3)cc1O [Combretastatin A-2] | 0.016 (≈ 0.0533 µM) |  | 0.0042 (≈ 0.014 µM) |  |  |  |  | 0.47 (≈ 1.57 µM) | 0.0083 (≈ 0.0276 µM) | 0.043 (≈ 0.143 µM) | 0.014 (≈ 0.0466 µM) | 0.0054 (≈ 0.018 µM) |  |  |  |  | 79% | 92 | 
7 | COc1ccc(/C=C\c2cc(OC)c3c(c2)OCO3)cc1N [listing 1 of 2 here] |  |  | 0.0047 (≈ 0.0157 µM) | 3.1 |  |  |  |  |  | 0.005 (≈ 0.0167 µM) |  |  |  |  |  |  |  |  | 
8 | COc1ccc(/C=C\c2cc(OC)c3c(c2)OCO3)cc1N.Cl | 0.0388 |  | 0.0042 |  |  |  |  | 0.035 | 0.0082 | 0.0057 | 0.075 | 0.0082 |  |  |  |  |  |  | 
9 | COc1ccc(/C=C\c2cc(OC)c3c(c2)OCO3)cc1N [listing 2 of 2 here] |  |  |  |  |  |  |  |  |  |  |  |  |  |  |  |  | 84% and 87% | 94 | 95

Continued, in another order:

Row | EC50 (P388) [µg/mL] | inhibition [6] [%] | GI50 (MCF7 [7]) [µg/mL] | IC50 (Tubulin [9]) [µM] | GI50 (MCF7 [10]) [µg/mL] | IC50 (Tubulin [13]) [nM] | inhibition [16] [%] | SMILES | GI50 [1] [µg/mL] | GI50 [2] [µg/mL] | GI50 [3] [µg/mL] | GI50 [4] [µg/mL] | GI50 [5] [µg/mL] | Mitotic index (MCF7 [8]) | IC50 (Mus musculus) [nM] | GI50 [11] [µg/mL] | GI50 [12] [µg/mL] | inhibition [14] | inhibition [15] [%] | inhibition [17] [%]
10 | 0.306 (≈ 0.768 µM) | 14 | 0.037 (≈ 0.0929 µM) | > 40 |  |  |  | COc1ccc(/C=C\c2cc(OC)c3c(c2)OCO3)cc1NC(=O)C(N)C(C)C (stereo not given) | 0.019 (≈ 0.0477 µM) | 0.055 (≈ 0.138 µM) | 0.064 (≈ 0.161 µM) | 0.012 (≈ 0.0301 µM) | 0.036 (≈ 0.0903 µM) | 48 |  |  |  |  |  | 
11 | 0.227 (≈ 0.689 µM) |  |  |  | 0.36 (≈ 1.09 µM) | 390 |  | COc1ccc(/C=C\c2cc(OC)c3c(c2)OCO3)cc1[N+](=O)[O-] | 0.45 (≈ 1.37 µM) | 0.33 (≈ 1 µM) | 0.35 (≈ 1.06 µM) |  |  |  |  | 0.38 (≈ 1.15 µM) | 0.64 (≈ 1.94 µM) |  |  | 
12 | 0.172 (≈ 0.445 µM) | 64 | 0.017 (≈ 0.044 µM) | > 40 |  |  | 22 | COc1ccc(/C=C\c2cc(OC)c3c(c2)OCO3)cc1NC(=O)C(N)CO (stereo not given) | 0.019 (≈ 0.0492 µM) | 0.049 (≈ 0.127 µM) | 0.042 (≈ 0.109 µM) | 0.027 (≈ 0.0699 µM) | 0.014 (≈ 0.0362 µM) | 35 |  |  |  |  |  | 
13 | 0.0653 (≈ 0.134 µM) | 16 | 0.035 (≈ 0.0721 µM) | > 40 |  |  |  | COc1ccc(/C=C\c2cc(OC)c3c(c2)OCO3)cc1NC(=O)C(N)Cc1c[nH]c2ccccc12 (stereo not given) | 0.018 (≈ 0.0371 µM) | 0.042 (≈ 0.0865 µM) | 0.053 (≈ 0.109 µM) | 0.044 (≈ 0.0906 µM) | 0.04 (≈ 0.0824 µM) | 57 |  |  |  |  |  | 
14 | 0.0585 (≈ 0.131 µM) | 16 | 0.044 (≈ 0.0985 µM) | > 40 |  |  |  | COc1ccc(/C=C\c2cc(OC)c3c(c2)OCO3)cc1NC(=O)C(N)Cc1ccccc1 (stereo not given) | 0.034 (≈ 0.0761 µM) | 1.7 (≈ 3.81 µM) | 0.044 (≈ 0.0985 µM) | 0.2 (≈ 0.448 µM) | 0.04 (≈ 0.0896 µM) | 52 |  |  |  |  |  | 
15 | > 10 |  | > 10 |  |  |  |  | COc1ccc(/C=C/c2cc(OC)c3c(c2)OCO3)cc1[N+](=O)[O-] | > 10 | 4.6 (≈ 14 µM) | > 10 | > 10 | > 10 |  |  |  |  |  |  | 
16 | 0.0199 (≈ 0.0558 µM) | 66 | 0.014 (≈ 0.0393 µM) | > 40 |  |  | 31 | COc1ccc(/C=C\c2cc(OC)c3c(c2)OCO3)cc1NC(=O)CN | 0.012 (≈ 0.0337 µM) | 0.059 (≈ 0.166 µM) | 0.0042 (≈ 0.0118 µM) | 0.025 (≈ 0.0702 µM) | 0.0028 (≈ 0.00786 µM) | 52 |  |  |  |  |  | 
